Compound activity from PubChem BioAssay.
An excerpt weighted towards active compounds, which were near 1.2% of everything screened.
PREPL inh = PREPL enzyme inhibitors, primary screen, biochemical, fluorescence polarization; Prolyl endopeptidase-like (Homo sapiens), Q4J6C6; recombinant PREPL, fluorescence polarization activity-based probe; inhibition, % at 5.96 µM; actives 0.68% (n = 320,000); AID 2751, 2010; in the data active means inhibition above about 43%;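 further: 0% = enzyme with DMSO and 100% = wells lacking enzyme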
ASAP1 inh = inhibitors of human ASAP1 ArfGAP activity, primary screen, biochemical, fluorescence polarization | Arf-GAP with SH3 domain, ANK repeat and PH domain-containing protein 1 (Homo sapiens), … | ASAP1-stimulated ARF1 GTP hydrolysis, GDP FP detection | inhibition, % at 16.5 µM | actives 0.19% (n = 360,000) | AID 624377, 2012; in the data active means inhibition above about 25%;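 further: 0% = vehicle with enzyme and substrate and 100% = no enzyme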
IDE cell inh = human IDE inhibitors in live cells, primary screen, fluorescence polarization, HEK cells, FAbetaB substrate | Insulin-degrading enzyme (Homo sapiens), P14735 | FAbetaB cleavage | inhibition, % at 5.59 µM | actives 0.41% (n = 320,000) | AID 434962, 2010;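 active means percent inhibition above the average of all tested compounds plus 3 SD, set per screening campaign, cut at about 16% in these data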;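 further: IDE supplied by intact live HEK cells; FP after avidin binding of uncleaved biotin substrate so inhibition keeps polarization high; 0% = DMSO wells and 100% = 60 µM reference IDE inhibitor Ii1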
ARFGAP1 inhibitor = inhibitors of rat ARFGAP1 GAP activity, primary screen, biochemical, fluorescence polarization, GDP tracer; ADP-ribosylation factor GTPase-activating protein 1 (Rattus norvegicus), Q62848; Arfgap1-stimulated ARF1 GTP hydrolysis, GDP FP detection; inhibition, % at 16.5 µM; actives 0.26% (n = 360,000);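 active means inhibition above a per-plate limit, mean inhibition of low control wells plus 3 SD, cut at about 25% in these data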;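 further: 0% = DMSO wells with enzyme and 100% = wells lacking Arfgap1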
Target sequence (Q62848 1-136 limits assumed): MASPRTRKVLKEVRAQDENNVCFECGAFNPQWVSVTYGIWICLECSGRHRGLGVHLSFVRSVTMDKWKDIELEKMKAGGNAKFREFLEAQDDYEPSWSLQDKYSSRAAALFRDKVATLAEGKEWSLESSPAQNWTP
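Material: rat Arfgap1 catalytic domain, aa 1-136; also added: human ARF1(Δ1-17)-GTP substrate; compound dosing: one concentration, 16.5 µM, DMSO 1.26%; incubation: GTP hydrolysis reaction 2 h at 25 °C; measured by: Tracer-displacement fluorescence polarization with EDTA stop, 620/688 nm; evaluation: % inhibition from polarization; repeats: one replicate per compound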
IDE act = human IDE activators in live cells, primary screen, fluorescence polarization, HEK cells, FAbeta-B substrate; actives 0.073% (n = 340,000); activation, % at 5.96 µM; Insulin-degrading enzyme (Homo sapiens), P14735; FAbeta-B cleavage; 0% vehicle, 100% cell-free pure enzyme wells;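 active means activation above the mean of all tested compounds plus 3 SD, set per screening campaign, cut at about 17% in these data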
ARFGAP1 inh conf = ARFGAP1 inhibitor hit confirmation, biochemical, fluorescence polarization, triplicate. shares compounds with ARFGAP1 inhibitor. ARFGAP1-stimulated ARF1 GTP hydrolysis, GDP tracer FP. inhibition, % at 16.5 µM. actives 30% (n = 890). AID 651608, 2012;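 active means average inhibition over triplicates above the hit cutoff set in the earlier primary screen, cut at about 25% in these data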;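 further: 0% = Arfgap1 plus ARF1-GTP with DMSO and 100% = wells lacking Arfgap1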
Target sequence (Q62848 whole entry, looked up): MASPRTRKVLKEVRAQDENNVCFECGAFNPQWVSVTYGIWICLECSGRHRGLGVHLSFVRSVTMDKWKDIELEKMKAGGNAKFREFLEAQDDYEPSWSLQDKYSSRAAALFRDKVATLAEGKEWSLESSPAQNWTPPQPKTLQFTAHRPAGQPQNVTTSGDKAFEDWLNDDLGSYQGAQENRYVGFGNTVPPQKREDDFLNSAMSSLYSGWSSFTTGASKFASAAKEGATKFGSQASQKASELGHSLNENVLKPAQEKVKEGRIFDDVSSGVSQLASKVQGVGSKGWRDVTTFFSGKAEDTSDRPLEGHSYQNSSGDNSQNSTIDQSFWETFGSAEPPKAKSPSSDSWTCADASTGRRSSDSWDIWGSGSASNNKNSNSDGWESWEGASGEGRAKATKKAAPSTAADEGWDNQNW
An asterisk follows results filed as active; / = no result shown.

SMILES	PREPL inh	ASAP1 inh	IDE cell inh	ARFGAP1 inhibitor	IDE act	ARFGAP1 inh conf
Cc1c(C(=O)Nc2ccc(-n3cnnn3)cc2)oc2ccccc12	-7	24	0	26*	-3	47*
O=C(/C=C/c1ccccc1)Nc1nc(-c2ccncc2)cs1	-16	4	10	35*	-8	62*
O=C(CCC(=O)c1ccc(F)cc1)NCC1(N2CCCCC2)CCCCC1	23	23	6	10	4	/
Nc1cc(Cl)nnc1Cl	/	-2	/	25*	2	3
COc1ccc(CN2CCN(Cc3ccccc3F)CC2)cc1OC	-10	11	-8	-11	6	/
OC(CNCCC1C=Nc2ccccc21)Cn1c2ccc(Cl)cc2c2cc(Cl)ccc21 (configuration not stated)	-31	13	-7	28*	19*	42*
COc1ccc(/C=N/Nc2cc(C)nc3ccccc23)cc1	42	11	2	19	2	/
CC1(C(=O)Nc2ccc(Cl)cc2)Cc2c(-c3ccc4c(c3)OCO4)ccnc2O1 (configuration not stated)	/	21	/	-8	/	/
CS(=O)(=O)Nc1cccc(C2=NN(S(=O)(=O)c3ccccc3)C(c3ccco3)C2)c1 (configuration not stated)	-17	-7	-1	32*	-3	-6
O=C(NC(=S)Nc1ccc2c(c1)OCCO2)c1ccccc1F	-5	10	3	5	3	/
CCC(C)C(=O)Nc1nc(C)c(-c2csc(Nc3cc(Cl)ccc3OC)n2)s1 (configuration not stated)	8	10	-6	31*	3	10
NS(=O)(=O)c1ccc(CCNC(=O)CNS(=O)(=O)c2cccc(Br)c2)cc1	-1	3	0	28*	4	-2
COCCn1c(-c2ccc(F)cc2)nc2cccnc21	-3	-9	0	-7	6	/
Cc1c(Cl)sn(-c2ccc(Cl)cc2)c1=O	/	9	/	30*	-55	8
COc1ccc(CCn2c(SCC(=O)Nc3cc(C)on3)nc3ccsc3c2=O)cc1OC	-1	13	5	37*	6	35*
O=C(CN1C(=O)c2ccccc2C1=O)N1CCN=C1c1ccccc1	-5	-1	13	-11	-3	/
Fc1ccc2nc(C(F)(F)F)cc(N3CCOCC3)c2c1	/	13	/	-14	2	/
Cc1ccc(-c2cc(-c3ccccc3[N+](=O)[O-])[nH]n2)c(O)c1	11	12	-1	41*	-4	7
COc1cc2c(cc1OC)C(C)N(C(=O)c1cc3c(s1)-c1ccccc1OC3)CC2 (configuration not stated)	-21	4	-1	25*	3	5
CCc1nnc(NC(=O)c2ccc(Br)c(S(=O)(=O)N3CCOCC3)c2)s1	9	2	1	18	0	/
Cc1ccc(-c2noc(-c3ccno3)n2)cc1	24	1	5	-4	2	/
COc1ccc2c(c1OC)C[N+]1([O-])CCc3cc4c(cc3C1C2)OCO4 (configuration not stated)	11	6	6	-3	-1	/
CSc1ccc(OCC(=O)Nc2ccc(N3CCOCC3)c(Cl)c2)cc1	/	1	/	9	-2	/
Cc1ccc(SC/C(O)=C(\C#N)c2nc3ccccc3s2)cc1	-2	2	7	-9	6	/
CC(=O)Nc1ccc(OCC(O)Cn2c3ccccc3c3ccccc32)c(C)c1 (configuration not stated)	45*	17	-1	25*	6	26*
SMILES	PREPL inh	ASAP1 inh	IDE cell inh	ARFGAP1 inhibitor	IDE act	ARFGAP1 inh conf
Nc1nc(SCC(=O)c2cccs2)n[nH]1	5	-2	-3	-1	3	/
CCOC(=O)c1oc2ccccc2c1NC(=O)c1ccc(Cl)s1	-5	0	3	32*	-3	6
COc1ccc([C@H]2CC(=O)C=C(c3cccc(CO)c3)C2)cc1	2	6	5	-2	1	/
COc1ccc(CCN2C(=O)NC(NC(=O)CC(C)C)(C(F)(F)F)C2=O)cc1OC (configuration not stated)	1	-14	-2	28*	0	-3
CCSc1nnc(Cc2cc(=O)[nH]c(=O)[nH]2)n1-c1ccc(Cl)cc1	6	1	2	30*	-1	-9
COc1cc2c3c(c1OC)C1(C=CC(=O)C=C1)CC3N(C(C)=O)CC2 (configuration not stated)	5	-16	9	29*	-4	8
CCCOc1ccc(/C=N/NC(=O)c2ccc(Cn3cc([N+](=O)[O-])cn3)o2)cc1	4	23	1	26*	6	33*
Clc1cccc(CN2CCN(Cc3ccco3)CC2)c1	3	2	1	25*	-1	-5
Cc1ccc(S(=O)(=O)NN=C2C(=O)C3CCC2C3Cl)cc1 (configuration not stated)	/	1	/	0	3	/
O=C(O/N=C1\CCCc2ccccc21)c1cccs1	1	-16	-1	-1	5	/
O=C(c1cc(-c2cccc(Cl)c2)on1)N1CCN(c2ccc(F)cc2)CC1	-10	-11	1	17	0	/
Cc1nc2ccc(NC(=O)C3CCN(S(=O)(=O)c4cccs4)CC3)cc2s1	-3	9	-8	25*	3	3
CCOc1cc(/C=C2\SC(=N)N(c3nccs3)C2=O)ccc1OCCN1CCOCC1	2	6	2	39*	6	43*
COCCNc1nc(NCCOC)c2sc(-c3ccccc3)cc2n1	/	13	/	2	/	/
CCN(CC)CCNC(=O)c1ccc(NC(=O)CC(NC(=O)c2ccccc2Cl)c2ccccc2)cc1 (configuration not stated)	-6	-4	3	0	-2	/
CC1(C)Cc2nc3oc4c(=O)n(CC(=O)Nc5ccccc5)cnc4c3cc2CO1	-7	-1	-4	-6	2	/
CN(C(=O)c1ccccc1C(=O)OCC(=O)Nc1ccc(S(N)(=O)=O)cc1)c1ccccc1	-6	2	-4	-10	2	/
